Data reported in ChEMBL document CHEMBL3611968, “Reengineered tricyclic anti-cancer agents” (Bioorg Med Chem, 2015).
Active and inactive are the calls of the source. The rule behind the calls is not given here.

Legend:
[1] = Tmax in mouse at 100 mg/kg, ip administered through DMA/solutol/water; format: ADME, organism-based; settings: in vivo
[2] = species on record: Homo sapiens; test: Displacement of [125-I]-apamin from SKCa channel (unknown origin) at 0.1 to 10 mM
[3] = biological target: T1, Muscarinic acetylcholine receptor M2 (Homo sapiens) (UniProt P08172); test: Displacement of [3H]-AF-DX384 from muscarinic acetylcholine M2 receptor (unknown origin) at […]
T1 sequence (whole entry): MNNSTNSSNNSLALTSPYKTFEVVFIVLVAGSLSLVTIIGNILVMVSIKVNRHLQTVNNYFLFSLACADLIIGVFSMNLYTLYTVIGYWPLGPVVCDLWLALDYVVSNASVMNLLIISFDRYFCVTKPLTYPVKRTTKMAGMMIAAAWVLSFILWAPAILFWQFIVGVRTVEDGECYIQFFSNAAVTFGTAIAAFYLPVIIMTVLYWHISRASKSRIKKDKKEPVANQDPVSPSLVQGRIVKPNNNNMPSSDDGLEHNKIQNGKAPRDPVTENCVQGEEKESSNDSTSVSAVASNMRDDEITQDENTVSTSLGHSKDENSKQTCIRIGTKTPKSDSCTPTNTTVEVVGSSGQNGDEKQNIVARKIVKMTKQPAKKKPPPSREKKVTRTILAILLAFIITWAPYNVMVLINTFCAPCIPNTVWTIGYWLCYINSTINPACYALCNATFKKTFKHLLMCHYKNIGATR

[4] = biological target: Voltage-gated inwardly rectifying potassium channel KCNH2 (Homo sapiens, UniProt Q12809); test: Displacement of [3H]-astemizole from human ERG at […]
[5] = Bioavailability in mouse at 100 mg/kg, ip administered through DMSO; format: ADME, organism-based; settings: in vivo
[6] = biological target: Sodium channel protein type 5 subunit alpha (Homo sapiens, UniProt Q14524); test: Inhibition of Nav1.5 channel (unknown origin) expressed in HEK293 cells at […] by patch clamp assay; format: cell-based
Sequence of Sodium channel protein type 5 subunit alpha (Q14524 whole entry): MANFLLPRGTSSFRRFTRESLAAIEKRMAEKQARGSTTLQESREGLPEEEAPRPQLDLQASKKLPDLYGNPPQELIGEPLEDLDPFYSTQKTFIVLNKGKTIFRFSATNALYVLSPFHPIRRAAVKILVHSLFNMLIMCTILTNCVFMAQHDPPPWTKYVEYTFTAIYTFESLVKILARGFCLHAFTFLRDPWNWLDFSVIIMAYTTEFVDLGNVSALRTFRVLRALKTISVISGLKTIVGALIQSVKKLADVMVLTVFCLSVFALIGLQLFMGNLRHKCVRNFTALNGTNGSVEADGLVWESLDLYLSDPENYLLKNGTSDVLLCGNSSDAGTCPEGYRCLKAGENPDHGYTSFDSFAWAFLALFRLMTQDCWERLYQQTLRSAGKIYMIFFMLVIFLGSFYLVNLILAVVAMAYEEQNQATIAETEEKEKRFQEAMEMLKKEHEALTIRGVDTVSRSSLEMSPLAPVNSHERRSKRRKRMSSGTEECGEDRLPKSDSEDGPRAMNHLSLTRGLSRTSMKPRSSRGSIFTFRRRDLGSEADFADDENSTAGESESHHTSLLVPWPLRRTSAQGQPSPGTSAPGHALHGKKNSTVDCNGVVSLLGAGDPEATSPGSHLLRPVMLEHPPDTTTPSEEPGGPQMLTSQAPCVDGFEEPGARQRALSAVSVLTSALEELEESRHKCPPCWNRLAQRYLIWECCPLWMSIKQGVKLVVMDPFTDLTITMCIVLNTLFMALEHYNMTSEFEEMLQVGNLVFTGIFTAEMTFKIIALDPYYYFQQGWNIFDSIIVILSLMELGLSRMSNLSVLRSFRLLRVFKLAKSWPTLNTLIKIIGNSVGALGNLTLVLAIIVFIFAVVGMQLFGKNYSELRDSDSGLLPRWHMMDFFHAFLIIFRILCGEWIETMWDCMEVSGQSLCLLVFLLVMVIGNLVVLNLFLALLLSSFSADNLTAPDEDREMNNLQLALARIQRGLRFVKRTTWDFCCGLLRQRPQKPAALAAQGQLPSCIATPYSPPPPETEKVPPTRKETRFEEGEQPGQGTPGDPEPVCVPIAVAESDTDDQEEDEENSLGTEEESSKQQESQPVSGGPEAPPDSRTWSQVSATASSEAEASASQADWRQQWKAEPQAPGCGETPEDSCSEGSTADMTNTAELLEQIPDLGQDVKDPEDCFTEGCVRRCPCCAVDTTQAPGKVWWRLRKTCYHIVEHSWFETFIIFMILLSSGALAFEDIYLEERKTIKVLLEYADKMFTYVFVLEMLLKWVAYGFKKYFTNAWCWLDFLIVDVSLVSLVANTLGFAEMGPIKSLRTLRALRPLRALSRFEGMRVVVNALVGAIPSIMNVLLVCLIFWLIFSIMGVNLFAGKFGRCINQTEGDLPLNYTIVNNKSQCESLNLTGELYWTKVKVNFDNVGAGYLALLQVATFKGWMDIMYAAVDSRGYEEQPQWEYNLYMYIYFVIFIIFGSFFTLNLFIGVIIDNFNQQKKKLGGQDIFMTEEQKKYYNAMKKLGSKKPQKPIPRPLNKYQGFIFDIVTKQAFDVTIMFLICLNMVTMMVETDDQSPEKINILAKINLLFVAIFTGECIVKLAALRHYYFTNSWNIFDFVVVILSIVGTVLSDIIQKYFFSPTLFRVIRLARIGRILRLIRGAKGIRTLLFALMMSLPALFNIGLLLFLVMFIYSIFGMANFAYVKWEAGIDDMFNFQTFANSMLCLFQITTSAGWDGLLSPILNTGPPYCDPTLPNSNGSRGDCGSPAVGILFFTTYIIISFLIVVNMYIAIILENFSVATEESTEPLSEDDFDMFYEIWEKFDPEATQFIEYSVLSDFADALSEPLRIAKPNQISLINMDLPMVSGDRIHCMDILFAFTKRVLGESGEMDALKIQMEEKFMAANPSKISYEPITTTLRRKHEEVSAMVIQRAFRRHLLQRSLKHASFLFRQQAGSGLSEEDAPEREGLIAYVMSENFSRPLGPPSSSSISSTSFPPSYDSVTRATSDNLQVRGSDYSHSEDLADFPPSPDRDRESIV

[7] = Cmax in mouse at 100 mg/kg, ip administered through DMA/solutol/water; format: ADME, organism-based; set-up: dose 100 mg/kg, route intraperitoneal; settings: in vivo
[8] = biological target: Histamine H2 receptor (Homo sapiens) (UniProt P25021); test: Displacement of [125I]-APT from histamine H2 receptor (unknown origin) at […]
Sequence of Histamine H2 receptor (Homo sapiens) (P25021 whole entry): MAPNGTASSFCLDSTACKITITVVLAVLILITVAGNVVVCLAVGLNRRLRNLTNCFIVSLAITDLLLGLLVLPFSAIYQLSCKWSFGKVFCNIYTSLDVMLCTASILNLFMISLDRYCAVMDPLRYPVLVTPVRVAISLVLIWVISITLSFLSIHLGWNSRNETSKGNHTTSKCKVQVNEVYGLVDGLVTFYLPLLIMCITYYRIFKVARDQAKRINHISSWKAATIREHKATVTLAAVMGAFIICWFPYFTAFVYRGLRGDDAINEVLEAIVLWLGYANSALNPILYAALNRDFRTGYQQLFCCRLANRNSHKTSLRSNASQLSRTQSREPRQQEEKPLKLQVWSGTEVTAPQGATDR

[9] = AUCinfinity in mouse at 100 mg/kg, po; format: ADME, organism-based; set-up: dose 100 mg/kg, route oral, time infinity; settings: in vivo
[10] = AUClast in mouse at 100 mg/kg, ip administered through DMA/solutol/water; format: ADME, organism-based; settings: in vivo
[11] = test system: NCI-H1650; test: Inhibition of ERK phosphorylation in human NCI-H1650 cells at 20 to 40 uM after 12 hrs by Western blot analysis; format: cell-based
[12] = biological target: Sodium-dependent noradrenaline transporter (Homo sapiens) (UniProt P23975); test: Displacement of [3H]-nisoxetine from norepinephrine transporter (unknown origin) at 1 to 10 mM
Sequence of Sodium-dependent noradrenaline transporter (Homo sapiens) (P23975 whole entry): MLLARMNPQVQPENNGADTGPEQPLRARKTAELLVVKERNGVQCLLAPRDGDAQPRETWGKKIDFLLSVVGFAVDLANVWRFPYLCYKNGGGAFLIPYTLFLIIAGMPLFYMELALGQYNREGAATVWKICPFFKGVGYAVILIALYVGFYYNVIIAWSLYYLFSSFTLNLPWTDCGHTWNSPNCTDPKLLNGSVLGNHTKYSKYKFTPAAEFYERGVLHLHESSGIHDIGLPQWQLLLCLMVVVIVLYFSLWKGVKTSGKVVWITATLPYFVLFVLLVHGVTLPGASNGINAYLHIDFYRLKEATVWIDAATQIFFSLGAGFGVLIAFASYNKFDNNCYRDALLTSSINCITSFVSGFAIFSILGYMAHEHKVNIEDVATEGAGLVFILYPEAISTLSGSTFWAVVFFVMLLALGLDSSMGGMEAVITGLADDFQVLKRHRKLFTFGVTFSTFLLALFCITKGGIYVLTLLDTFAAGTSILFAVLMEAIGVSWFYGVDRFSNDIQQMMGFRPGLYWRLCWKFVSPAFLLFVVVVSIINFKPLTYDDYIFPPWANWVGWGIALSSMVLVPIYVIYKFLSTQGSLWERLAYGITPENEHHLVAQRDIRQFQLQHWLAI
How it was run: (§1)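 Competitive antagonist radioligand binding at monoamine transporters. Serotonin transporter is labelled with [³H]imipramine and norepinephrine transporter with [³H]nisoxetine. The compound was tested at three concentrations, and binding is expressed as percent inhibition of specific radioligand binding. Each value is the mean of two independent determinations.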

[13] = biological target: Sodium-dependent dopamine transporter (Homo sapiens) (UniProt Q01959); test: Displacement of [3H]-BTCP from dopamine transporter (unknown origin) at 1 to 10 mM
Sequence of Sodium-dependent dopamine transporter (Homo sapiens) (Q01959 whole entry): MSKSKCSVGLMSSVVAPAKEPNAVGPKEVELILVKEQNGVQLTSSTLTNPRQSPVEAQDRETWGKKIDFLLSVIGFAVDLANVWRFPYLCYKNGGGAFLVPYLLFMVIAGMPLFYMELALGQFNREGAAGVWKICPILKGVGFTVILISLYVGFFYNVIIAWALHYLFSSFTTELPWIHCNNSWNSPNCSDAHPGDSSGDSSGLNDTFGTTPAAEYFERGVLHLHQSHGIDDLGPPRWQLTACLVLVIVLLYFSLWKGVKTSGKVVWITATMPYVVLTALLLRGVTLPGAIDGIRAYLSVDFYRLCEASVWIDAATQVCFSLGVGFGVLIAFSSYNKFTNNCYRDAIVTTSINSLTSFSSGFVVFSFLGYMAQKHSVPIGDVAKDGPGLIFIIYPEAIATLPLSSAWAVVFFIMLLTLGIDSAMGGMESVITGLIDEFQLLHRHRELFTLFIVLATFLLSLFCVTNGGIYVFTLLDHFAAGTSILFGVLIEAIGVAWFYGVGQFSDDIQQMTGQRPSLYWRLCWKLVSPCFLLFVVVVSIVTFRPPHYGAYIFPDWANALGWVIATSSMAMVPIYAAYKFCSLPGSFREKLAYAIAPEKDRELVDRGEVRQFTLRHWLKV
How it was run: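 Dopamine transporter antagonist radioligand binding used [3H]BTCP, tested at 0.1, 1.0 and 10 mM, as percent inhibition. Each value is the average of two independent determinations.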

[14] = test system: Voltage-gated potassium channel; test: Displacement of [125-I]-dendrotoxin from Kv channel (unknown origin) at 0.1 to 10 mM; format: protein assay; settings: human
[15] = AUCinfinity in mouse at 100 mg/kg, ip administered through DMSO; format: ADME, organism-based; set-up: dose 100 mg/kg, time infinity, route intraperitoneal; settings: in vivo
[16] = AUCinfinity in mouse at 25 mg/kg, po; format: ADME, organism-based; set-up: dose 25 mg/kg, route oral, time infinity; settings: in vivo
[17] = Oral bioavailability in mouse at 25 mg/kg; format: ADME, organism-based; settings: in vivo
[18] = biological target: Sodium-dependent serotonin transporter (Homo sapiens) (UniProt P31645); test: Displacement of [3H]-imipramine from serotonin transporter (unknown origin) at 0.1 to 10 mM relative to control; how it was run: as §1
Sequence of Sodium-dependent serotonin transporter (Homo sapiens) (P31645 whole entry, looked up): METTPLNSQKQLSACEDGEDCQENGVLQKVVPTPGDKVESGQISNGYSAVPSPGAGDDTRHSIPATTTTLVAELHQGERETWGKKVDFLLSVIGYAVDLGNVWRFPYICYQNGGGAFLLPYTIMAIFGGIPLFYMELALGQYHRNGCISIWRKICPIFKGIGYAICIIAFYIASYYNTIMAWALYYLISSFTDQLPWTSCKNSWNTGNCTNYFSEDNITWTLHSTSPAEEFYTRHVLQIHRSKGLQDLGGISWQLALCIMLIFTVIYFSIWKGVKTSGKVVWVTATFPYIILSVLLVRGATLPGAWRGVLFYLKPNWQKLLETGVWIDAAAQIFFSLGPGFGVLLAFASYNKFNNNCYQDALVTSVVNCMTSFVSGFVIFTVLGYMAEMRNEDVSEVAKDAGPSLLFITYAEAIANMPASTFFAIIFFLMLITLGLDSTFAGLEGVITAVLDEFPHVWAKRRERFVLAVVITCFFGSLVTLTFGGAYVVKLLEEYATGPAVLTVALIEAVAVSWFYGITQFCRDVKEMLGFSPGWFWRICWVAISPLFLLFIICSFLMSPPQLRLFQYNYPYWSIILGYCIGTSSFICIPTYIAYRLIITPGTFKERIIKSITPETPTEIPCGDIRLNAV

[19] = Tmax in mouse at 25 mg/kg, ip; format: ADME, organism-based; settings: in vivo
[20] = species on record: Homo sapiens; test: Displacement of [3H]-D888 from L-type Ca2+ channel verapamil site (unknown origin) at […]
[21] = Volume of distribution at steady state in mouse at 1 mg/kg, iv; format: ADME, organism-based; settings: in vivo, read-out: Vdss
[22] = Oral bioavailability in mouse at 100 mg/kg; format: ADME, organism-based; settings: in vivo
[23] = AUCinfinity in mouse at 100 mg/kg, ip administered through DMA/solutol/water; format: ADME, organism-based; set-up: dose 100 mg/kg, route intraperitoneal, time infinity; settings: in vivo
[24] = species on record: Homo sapiens; test: Displacement of [3H]-nitrendipine from L-type Ca2+ channel dihydropyridine site (unknown origin) at […]
[25] = test system: NCI-H1650; test: Cytotoxicity against human NCI-H1650 cells assessed as growth inhibition after 48 hrs by MTT assay; format: functional; settings: NCI-H1650, 48 h
How it was run: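 H1650 cells were exposed to drug for 48 h at five concentrations bracketing 1–40 μM in 10 μM steps, with MTT read-out. GI50 is given only where the data form a sigmoidal dose response.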

[26] = species on record: Homo sapiens; test: Displacement of [3H]-glibencamide from K (ATP) channel (unknown origin) at […]
[27] = Bioavailability in mouse at 25 mg/kg, ip; format: ADME, organism-based; settings: in vivo
[28] = Tmax in mouse at 100 mg/kg, po; format: ADME, organism-based; settings: in vivo
[29] = test system: NCI-H1650; test: Antitumor activity against human NCI-H1650 cells xenografted in BALB/c nu/nu mouse assessed as change in tumor volume at 100 mg/kg, ip administered every other day for 3 weeks (reference value: 3.46 +/- 0.95); format: functional
How it was run: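 H1650 tumours were grown in mice. The 100 mg/kg treated group (n = 9) was compared with vehicle controls (n = 7) on mean fold change in tumour volume, using Student's t test.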

[30] = biological target: RAC-alpha serine/threonine-protein kinase (Homo sapiens) (UniProt P31749); test: Inhibition of AKT phosphorylation in human NCI-H1650 cells at 20 to 40 uM after 12 hrs by Western blot analysis; format: cell-based
[31] = Tmax in mouse at 25 mg/kg, po; format: ADME, organism-based; settings: in vivo
[32] = AUCinfinity in mouse at 1 mg/kg, iv; format: ADME, organism-based; set-up: dose 1 mg/kg, time infinity, route intravenous; settings: in vivo
[33] = test system: NCI-H1650; test: Cell cycle arrest in human NCI-H1650 cells assessed as accumulation at sub-G1 phase at 1 to 40 uM by propidium iodide staining-based flow cytometric analysis; format: functional
[34] = AUCinfinity in mouse at 25 mg/kg, ip; format: ADME, organism-based; set-up: dose 25 mg/kg, time infinity, route intraperitoneal; settings: in vivo
[35] = Tmax in mouse at 100 mg/kg, ip administered through DMSO; format: ADME, organism-based; settings: in vivo
[36] = AUClast in mouse at 25 mg/kg, ip; format: ADME, organism-based; settings: in vivo
[37] = Half life in mouse at 1 mg/kg, iv; format: ADME, organism-based; settings: in vivo
[38] = AUClast in mouse at 100 mg/kg, po; format: ADME, organism-based; settings: in vivo
[39] = Cmax in mouse at 100 mg/kg, ip administered through DMSO; format: ADME, organism-based; set-up: dose 100 mg/kg, route intraperitoneal; settings: in vivo
[40] = AUClast in mouse at 100 mg/kg, ip administered through DMSO; format: ADME, organism-based; settings: in vivo
[41] = Cmax in mouse at 100 mg/kg, po; format: ADME, organism-based; set-up: dose 100 mg/kg, route oral; settings: in vivo
[42] = biological target: Histamine H1 receptor (Homo sapiens) (UniProt P35367); test: Displacement of [3H]-pyrilamine from histamine H1 receptor (unknown origin) at […]
Sequence of Histamine H1 receptor (Homo sapiens) (P35367 whole entry): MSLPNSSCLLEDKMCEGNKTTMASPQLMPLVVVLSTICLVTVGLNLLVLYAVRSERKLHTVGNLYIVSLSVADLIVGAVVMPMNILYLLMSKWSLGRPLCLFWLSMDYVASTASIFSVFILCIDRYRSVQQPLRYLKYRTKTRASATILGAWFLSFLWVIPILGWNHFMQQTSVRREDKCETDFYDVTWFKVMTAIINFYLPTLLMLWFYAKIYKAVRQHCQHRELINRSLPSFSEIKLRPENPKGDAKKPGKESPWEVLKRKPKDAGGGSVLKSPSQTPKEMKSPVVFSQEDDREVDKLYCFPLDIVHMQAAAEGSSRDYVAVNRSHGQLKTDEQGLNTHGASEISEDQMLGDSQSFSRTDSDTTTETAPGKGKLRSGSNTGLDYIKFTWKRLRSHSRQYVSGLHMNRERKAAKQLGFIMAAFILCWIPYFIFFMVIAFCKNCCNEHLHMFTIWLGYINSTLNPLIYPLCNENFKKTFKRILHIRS

[43] = Bioavailability in mouse at 100 mg/kg, ip administered through DMA/solutol/water; format: ADME, organism-based; settings: in vivo
[44] = Cmax in mouse at 25 mg/kg, ip; format: ADME, organism-based; set-up: dose 25 mg/kg, route intraperitoneal; settings: in vivo
[45] = AUClast in mouse at 25 mg/kg, po; format: ADME, organism-based; settings: in vivo
[46] = Cmax in mouse at 25 mg/kg, po; format: ADME, organism-based; set-up: dose 25 mg/kg, route oral; settings: in vivo
[47] = species on record: Homo sapiens; test: Displacement of [3H]-diltiazem from L-type Ca2+ channel diltiazem site (unknown origin) at […]
[48] = test system: NCI-H1650; test: Induction of apoptosis in human NCI-H1650 cells by Annexin V staining; format: functional, cell-based
[49] = AUClast in mouse at 1 mg/kg, iv; format: ADME, organism-based; settings: in vivo
[50] = Clearance in mouse at 1 mg/kg, iv; format: ADME, organism-based; settings: in vivo
[51] = test system: NCI-H1650; test: Induction of apoptosis in human NCI-H1650 cells by Annexin V staining in presence of pan caspase inhibition Z-VAD; format: functional, cell-based
[52] = biological target: Sodium-dependent noradrenaline transporter (Homo sapiens) (UniProt P23975); test: Displacement of [3H]-nisoxetine from norepinephrine transporter (unknown origin) at 10 mM relative to control; how it was run: as §1
[53] = biological target: Sodium-dependent dopamine transporter (Homo sapiens) (UniProt Q01959); settings: 10 mM
[54] = biological target: Sodium-dependent dopamine transporter (Homo sapiens) (UniProt Q01959); settings: 1 mM
[55] = biological target: Sodium-dependent noradrenaline transporter (Homo sapiens) (UniProt P23975); test: Displacement of [3H]-nisoxetine from norepinephrine transporter (unknown origin) at 0.1 mM relative to control; how it was run: as §1
[56] = biological target: Sodium-dependent noradrenaline transporter (Homo sapiens) (UniProt P23975); test: Displacement of [3H]-nisoxetine from norepinephrine transporter (unknown origin) at 1 mM relative to control; how it was run: as §1

For `O=S(=O)(NCCCN1c2ccccc2CCc2ccc(Cl)cc21)c1ccc(OC(F)(F)F)cc1`, the Tmax [1] was 2 h, the inhibition [2] was “inactive” and the inhibition [3] was “inactive”. The “inhibition (INH)” value [4] was “Not Active”, the bioavailability [5] was 100% and the “inhibition (INH)” value [6] was “Not Active”. The Cmax [7] was 2350 ng/mL, the inhibition [8] was “inactive” and the AUC(0-inf) [9] was 7210 ng·h/mL. The AUC(0-t) [10] was 12800 ng·h/mL, the inhibition [11] was “Active” and the inhibition [12] was “Active”. For the same molecule, the inhibition [13] was “Active”, the “inhibition (INH)” value [14] was “Not Active” and the AUC(0-inf) [15] was 40700 ng·h/mL. The AUC(0-inf) [16] was 1430 ng·h/mL, the bioavailability [17] was 15% and the inhibition [18] was under 5%. The Tmax [19] was 1 h, the inhibition [20] was “inactive” and the Vd [21] was 1.31 L/kg. For the same molecule, the bioavailability [22] was 18%, the AUC(0-inf) [23] was 14100 ng·h/mL and the inhibition [24] was “inactive”. The GI50 [25] was 12.6 µM, the inhibition [26] was “inactive” and the bioavailability [27] was 38%. The Tmax [28] was 2 h, the “fold change (FC)” value [29] was 1.49 and the inhibition [30] was “Active”. For the same molecule, the Tmax [31] was 1 h, the AUC(0-inf) [32] was 399 ng·h/mL and the Activity [33] was “Active”. The AUC(0-inf) [34] was 3680 ng·h/mL, the Tmax [35] was 4 h and the AUC(0-t) [36] was 3570 ng·h/mL. The half-life [37] was 0.61 h, the AUC(0-t) [38] was 6790 ng·h/mL and the Cmax [39] was 3100 ng/mL. The AUC(0-t) [40] was 38800 ng·h/mL, the Cmax [41] was 1940 ng/mL and the inhibition [42] was “inactive”. For the same molecule, the bioavailability [43] was 34%, the Cmax [44] was 754 ng/mL and the AUC(0-t) [45] was 1380 ng·h/mL. For the same molecule, the Cmax [46] was 476 ng/mL, the inhibition [47] was “inactive” and the Activity [48] was “Active”. For the same molecule, the AUC(0-t) [49] was 375 ng·h/mL, the clearance [50] was 42 mL/min/kg and the Activity [51] was “inactive”.
For `CN(C)CCCN1c2ccccc2CCc2ccc(Cl)cc21` [CLOMIPRAMINE], the “inhibition (INH)” value [6] was “Active”, the inhibition [52] was 100% and the inhibition [53] was 60%. For the same molecule, the inhibition [54] was 14%, the GI50 [25] was over 40 µM and the Activity [33] was “Active”. It also gave an inhibition [55] of 5% and an inhibition [56] of 90%.
